# Bioassay records: PubChem BioAssay, several laboratories
# This is a sample that favours compounds with a hit; in the whole collection about 4.7% have one here.
# ADAM17 inh = ADAM17 inhibition, QFRET primary screen; recombinant ADAM17, EDANS/DABCYL FRET peptide cleavage; AID 720648; inhibition, % at 6.95 µM; actives 0.83% (n = 370,000);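 active means inhibition above the mean of compounds lying between control limits plus 3 SD, set per campaign, cut at about 8.5% in these data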
# Target sequence (P78536 215-824 limits assumed): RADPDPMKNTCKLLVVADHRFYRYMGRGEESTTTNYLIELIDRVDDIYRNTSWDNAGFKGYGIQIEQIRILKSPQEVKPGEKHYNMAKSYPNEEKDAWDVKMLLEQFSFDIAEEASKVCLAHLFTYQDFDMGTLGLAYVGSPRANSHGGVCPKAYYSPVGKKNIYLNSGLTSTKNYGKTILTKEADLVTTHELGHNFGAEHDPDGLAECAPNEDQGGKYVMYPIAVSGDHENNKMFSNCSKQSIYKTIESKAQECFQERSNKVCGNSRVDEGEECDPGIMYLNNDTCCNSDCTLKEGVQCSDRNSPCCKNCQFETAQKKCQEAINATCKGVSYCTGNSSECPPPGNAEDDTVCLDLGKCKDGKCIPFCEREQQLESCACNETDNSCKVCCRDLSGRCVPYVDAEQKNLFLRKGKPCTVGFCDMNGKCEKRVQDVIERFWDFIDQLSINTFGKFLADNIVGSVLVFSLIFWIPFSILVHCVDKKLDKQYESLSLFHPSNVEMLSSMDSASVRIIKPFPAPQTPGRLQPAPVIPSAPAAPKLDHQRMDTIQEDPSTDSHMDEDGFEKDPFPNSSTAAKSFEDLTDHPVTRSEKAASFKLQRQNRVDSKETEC
# GRIN3A LBD mod = NR3A (human) ligand-binding domain modulation | NR3A LBD differential scanning fluorimetry, Tm shift; 0% = protein alone, 100% = glycine-bound protein | Tm shift relative to glycine control, % at 25 µM | actives 2.5% (n = 340,000) | AID 1259313;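 active means melting temperature shift of at least 10% of the positive control shift, at one fixed dose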
# MT1-MMP act inh = blocks activation of human MT1-MMP; P50281; HT1080 RFP-PRO-GFP cells, GFP/RFP ratio fluorescence, overnight; percent of plate control window, DMSO zero; GFP/RFP ratio change, % at 20 µM; actives 0.061% (n = 360,000); AID 651647;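 active means GFP/RFP ratio change of at least 30% with cell ATP level not reduced by more than half and red fluorescence within 50% of control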
#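 Test system: HT1080 cells expressing an RFP-PRO-GFP fluorescent reporter construct / Compound dosing: single-point 20 µM compound, 1% DMSO / Schedule: cells overnight before dosing, compound overnight, 37 °C, 5% CO2 / Evaluation: GFP/RFP fluorescence ratio / Control set: DMSO and RFP-L50D-GFP cell wells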
# SKN-1 inh = inhibitors of C. elegans SKN-1; C. elegans VP596 Pgst-4::GFP/RFP ratio, acrylamide-induced, 24 h; inhibition, % at 21.8 µM; actives 0.49% (n = 360,000); AID 624304;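 active means interference check ratio from 0.5 to 1.5 plus GFP to RFP signal ratio inhibition reaching or exceeding a fixed threshold, cut at about 30% in these data, passing the limit was not always enough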
# ADAM10 inh = ADAM10 inhibition, QFRET primary screen; AID 720582; inhibition, % at 7 µM; recombinant ADAM10, EDANS/DABCYL FRET peptide cleavage, 3 h; actives 0.62% (n = 370,000);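 active means inhibition above a per-campaign cutoff equal to the mean of compounds falling between control-based bounds plus 3 SD, cut at about 20% in these data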
# MPTP block = inhibitors of mitochondrial permeability transition pore; isolated mouse mitochondria, Ca2+ swelling absorbance, 30 min; inhibition, % at 10 µM; actives 1.4% (n = 360,000); AID 602449;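 active means inhibition of 50% or more, scaled per plate between neutral and stimulator controls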
# Rh123 counter = membrane potential counter-screen of mitochondrial pore inhibitors. shares compounds with MPTP block. isolated mitochondria, Rhodamine 123 fluorescence. inhibition, % at 10 µM. actives 78% (n = 5,000); in the data active means inhibition above about 22%
# MPTP swell DR = MPTP inhibition, dose response swelling confirmation; isolated mitochondria swelling, absorbance; shares compounds with MPTP block; IC50, µM; actives 58% (n = 780); in the data active means IC50 below about 20 µM
# MPTP cs DR = MPTP inhibitor counter-screen activity, dose response | shares compounds with MPTP block | isolated mitochondria counterscreen, fluorescence read-out | IC50, µM | actives 49% (n = 780) | AID 651564; in the data active means IC50 below about 80 µM
# A number is an active result; . = inactive; / = no result given.
SMILES,ADAM17 inh,GRIN3A LBD mod,MT1-MMP act inh,SKN-1 inh,ADAM10 inh,MPTP block,Rh123 counter,others
O=C(NC(=S)Nc1ccccc1[N+](=O)[O-])c1ccco1,.,.,.,.,.,.,/,
O=C(C1CCCCC1)N1CCN(c2ccnc3cc(Cl)ccc23)CC1,.,.,.,.,.,83,43,
CC(=O)c1nn(-c2ccc(Cl)cc2)cc1C(=O)c1ccccc1,.,.,.,.,.,.,/,
CCC(c1nnc(SCC(=O)Nc2cccc(S(N)(=O)=O)c2)n1-c1ccc(OC)cc1)N(C)C (configuration not stated),.,.,.,.,.,.,/,
COc1ccc(/C(N)=N/OC(=O)c2cccs2)cc1,.,.,.,.,.,.,/,
CC1CCN(S(=O)(=O)c2ccc(NC(=O)Cn3nnc(-c4ccccc4)n3)cc2)CC1,10,11,.,.,.,54,56,
CCN1CCc2c(sc(NC(=O)Nc3ccc(Cl)c(Cl)c3)c2C(N)=O)C1,.,18,.,.,.,55,51,
CN(C)CCNC(=O)c1cc2c(s1)-c1ccccc1OC2,.,.,.,.,.,60,.,MPTP swell DR=14;MPTP cs DR=.
CCCCOc1ccc(CSCCNC(=S)Nc2ccccc2)cc1,.,.,.,.,.,97,95,
CSc1ncc(C(=O)Nc2cccc(Cl)c2)c(C)n1,.,.,.,.,.,.,/,
CCCN(CC(=O)Nc1cccc(S(N)(=O)=O)c1)CC(=O)Nc1ccc(F)c(F)c1F,.,.,.,.,.,.,/,
CC(=O)c1ccc(N2CCN(c3ccccc3O)CC2)c([N+](=O)[O-])c1,.,.,.,.,.,85,81,
CCOC(=O)c1sc(NC(=O)c2cccc(S(=O)(=O)N3c4ccccc4CC3C)c2)cc1C (configuration not stated),.,13,.,.,.,56,38,
COc1ccc(CCc2nnc(CCC(=O)N(C)Cc3ccnc4ccccc34)o2)cc1,.,.,.,.,.,79.4,30.4,
COc1ccc(N2CCN(c3ccc(N)cc3C#N)CC2)cc1,.,.,.,.,.,.,/,
O=C(Nc1ccc(C(=O)O)cc1)Nc1cccc([N+](=O)[O-])c1,.,.,.,.,.,81,76,
COc1ccccc1NC(=O)Cn1nnc(-c2ccccc2NC(=O)c2cccs2)n1,.,.,.,.,.,.,/,
CCOc1ccc(C(=O)Nc2cccc([N+](=O)[O-])c2)cc1Br,.,27,.,.,.,80,69,
COc1ccc(-c2cc3ccccc3n2CC(O)CNCCO)cc1 (configuration not stated),.,.,.,.,.,53.8,.,MPTP swell DR=10.2;MPTP cs DR=.
O=C(Nc1cc(Cl)cc(Cl)c1)Nc1cnccn1,.,.,.,.,.,62,101,
CC(C)(C)NC(=O)CSc1nc2ccc(NC(=O)CSc3nnc(N)s3)cc2s1,.,.,.,.,.,66.9,25.0,
Cn1c(SCC(=O)c2ccc3c(c2)Cc2ccccc2-3)nnc1-c1ccccc1,.,.,.,.,.,.,/,
CCc1nnc(NS(=O)(=O)c2ccc(NC(=S)NC(=O)/C=C/c3ccc(F)cc3)cc2)s1,.,.,.,.,.,53.0,39.8,
COc1ccc(CCNC(=O)Nc2cccc([N+](=O)[O-])c2)cc1,.,.,.,.,.,85,83,
COc1cc(OC)cc(-c2cc3nc4c(c(N5CCN(c6ncccn6)CC5)n3n2)CCCC4)c1,.,.,.,.,.,.,/,
SMILES,ADAM17 inh,GRIN3A LBD mod,MT1-MMP act inh,SKN-1 inh,ADAM10 inh,MPTP block,Rh123 counter,others
CC1CN(c2cc(=O)n(-c3ccc(Cl)cc3)c(=O)[nH]2)CC(C)O1 (configuration not stated),.,.,.,.,.,.,/,
O=C(Nc1cccc(Cl)c1)N(CCCN1CCOCC1)Cc1ccccc1F,.,.,.,.,.,95,95,
Cc1ccc(C)c(S(=O)(=O)Nc2ccccc2C(=O)Nc2cc(C)on2)c1,.,.,.,.,.,58,70,
Cc1ccc(CN=Cc2[nH]c3ccc(Br)c(Cl)c3c2O)cc1,.,.,.,.,.,69,.,
CC[C@]12CCCN3CCc4c(n(c5ccccc45)[C@@](O)(C(=O)OC)C1)[C@@H]32,.,.,.,.,.,.,/,
C=CC(=O)NC1CCCCN(CCC)C1=O (configuration not stated),.,/,/,/,.,/,/,
Cc1ccc(-c2cc(C(=O)NN=Cc3ccc(-c4ccccc4)cc3)[nH]n2)cc1C,.,/,/,/,.,/,/,
CC(C)N=C(NC#N)SCc1ccccc1F,.,.,.,.,.,.,/,
S=C(NC1CCCCC1)N(CCc1nc2ccccc2[nH]1)C1CCCC1,.,.,.,.,.,65,79,
O=C(Nc1cccc(-c2cccc(F)c2)c1)C1CCN(C2CCC2)CC1,.,.,.,.,.,64,.,MPTP swell DR=7.7;MPTP cs DR=58
O=C(CSc1nc2ccccc2c(=O)n1Cc1ccco1)NCc1ccco1,.,.,.,.,.,.,/,
CCN(CC)S(=O)(=O)c1ccc(Oc2ccc(S(=O)(=O)N(CC)CC)cc2)cc1,.,.,.,.,.,96.8,89.1,
CCOc1cc(CNCCc2ccc(S(N)(=O)=O)cc2)ccc1OCc1ccccc1,.,.,.,.,.,104.9,40.6,
CC1(C)Cc2c(sc3c2c(N)nc(=S)n3Cc2ccc(Br)cc2)CO1,.,.,.,.,.,.,/,
Cc1nc(N2CCCCC2C)c2c(C)c(C(=O)Nc3cccc(C(F)(F)F)c3)sc2n1 (configuration not stated),.,.,.,.,.,70,41,
c1ccc(COc2ccc(CNCc3cccs3)cc2)cc1,.,.,.,.,.,96,.,MPTP swell DR=6.4;MPTP cs DR=31
COCCn1cnc2c1c(=O)n(Cc1ccccc1C#N)c(=O)n2Cc1ccccc1,.,.,.,.,.,.,/,
O=C(Nc1ccc(Cl)cc1)OCCn1nnnc1C(c1ccccc1Cl)N1CCOCC1 (configuration not stated),.,.,.,.,.,72,85,
Cc1ccccc1OCC(O)Cn1c(Br)nc2c1c(=O)n(C)c(=O)n2C (configuration not stated),.,.,.,.,.,.,/,
O=C(COC(=O)/C=C/c1ccccc1Cl)NC(=O)NC1CCCC1,.,.,.,.,.,.,/,
O=C(NC1CCN(C(=O)NC2CCCCC2)CC1)c1cccc(F)c1,.,.,.,.,.,.,/,
